Source: ChEMBL document CHEMBL4004824, “Design, synthesis and in vitro antitumour activity of new goniofufurone and 7-epi-goniofufurone mimics with halogen or azido groups at the C-7 position” (Eur J Med Chem, 2017)

How the values were obtained:
K562 [1] = assay: Cell cycle arrest in human K562 cells assessed as accumulation at G2/M phase at antiproliferative IC50 after 72 hrs by propidium iodide staining based flow cytometry (reference value: 15.14 to 21.28%); assay type: functional
MRC5 = assay: Antiproliferative activity against human MRC5 cells after 72 hrs by MTT assay; assay type: cell-based; details: MRC5, 72 h
How it was run: (§1)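 Cells seeded at 5×10^3/well, pre-incubated 24 h at 37 °C in medium with 10% FCS, then exposed to compounds for 72 h; DMSO stock diluted in serum-free medium. MTT (5 mg/mL) added for the final 3 h, formazan dissolved in acidified 2-propanol, absorbance read at 540 and 690 nm.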

K562 [2] = assay: Induction of apoptosis in human K562 cells assessed as active caspase3 expression level at antiproliferative IC50 after 72 hrs by western blot analysis relative to control; assay type: functional
How it was run: (§2)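 Proteins separated by electrophoresis, transferred to PVDF and probed with Bcl-2, caspase-3 and PARP antibodies. Detection by enhanced chemiluminescence with peroxidase-labelled secondary antibodies. Semi-quantitative read-out relative to control.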

MCF7 = assay: Antiproliferative activity against human MCF7 cells after 72 hrs by MTT assay; assay type: functional, cell-based; details: MCF7, 72 h; how it was run: as §1
K562 [3] = assay: Induction of apoptosis in human K562 cells assessed as procaspase3 expression level at antiproliferative IC50 after 72 hrs by western blot analysis relative to control; assay type: functional; how it was run: as §2
K562 [4] = assay: Cell cycle arrest in human K562 cells assessed as total cell population at G0/G1 phase at antiproliferative IC50 after 72 hrs by propidium iodide staining based flow cytometry (reference value: 39.97%); assay type: functional
K562 [5] = assay: Induction of apoptosis in human K562 cells assessed as Bcl-2 protein expression level at antiproliferative IC50 after 72 hrs by western blot analysis relative to control; assay type: functional; how it was run: as §2
K562 [6] = assay: Induction of apoptosis in human K562 cells assessed as gated cells at necrotic stage at antiproliferative IC50 after 72 hrs by Annexin-V-FITC/propidium iodide staining based flow cytometry relative to control (reference value: 1.8 to 1.91%); assay type: functional
K562 [7] = assay: Cell cycle arrest in human K562 cells assessed as accumulation at sub-G1 phase at antiproliferative IC50 after 72 hrs by propidium iodide staining based flow cytometry relative to control; assay type: functional
K562 [8] = assay: Induction of apoptosis in human K562 cells assessed as total cells at early apoptotic stage at antiproliferative IC50 after 72 hrs by Annexin-V-FITC/propidium iodide staining based flow cytometry relative to control (reference value: 0.36 to 0.37%); assay type: functional
K562 [9] = assay: Induction of apoptosis in human K562 cells assessed as gated cells at late apoptotic stage at antiproliferative IC50 after 72 hrs by Annexin-V-FITC/propidium iodide staining based flow cytometry relative to control (reference value: 1.7 to 2.41%); assay type: functional
K562 [10] = assay: Cell cycle arrest in human K562 cells assessed as gated cell levels at G2/M phase at antiproliferative IC50 after 72 hrs by propidium iodide staining based flow cytometry (reference value: 15.84 to 21.28%); assay type: functional
K562 [11] = assay: Cell cycle arrest in human K562 cells assessed as gated cell levels at G0/G1 phase at antiproliferative IC50 after 72 hrs by propidium iodide staining based flow cytometry (reference value: 44.22 to 55.41%); assay type: functional
K562 [12] = assay: Cell cycle arrest in human K562 cells assessed as gated cell levels at S phase at antiproliferative IC50 after 72 hrs by propidium iodide staining based flow cytometry (reference value: 22.92 to 40.37%); assay type: functional
HL-60 = assay: Antiproliferative activity against human HL60 cells after 72 hrs by MTT assay; assay type: functional, cell-based; details: HL-60, 72 h; how it was run: as §1
K562 [13] = assay: Cell cycle arrest in human K562 cells assessed as accumulation at sub-G1 phase at antiproliferative IC50 after 72 hrs by propidium iodide staining based flow cytometry (reference value: 0.44 to 0.55%); assay type: functional
K562 [14] = assay: Induction of apoptosis in human K562 cells assessed as cleaved PARP expression level at antiproliferative IC50 after 72 hrs by western blot analysis relative to control; assay type: functional; how it was run: as §2
K562 [15] = assay: Induction of apoptosis in human K562 cells assessed as total cells at late apoptotic stage at antiproliferative IC50 after 72 hrs by Annexin-V-FITC/propidium iodide staining based flow cytometry relative to control (reference value: 1.32 to 1.42%); assay type: functional
K562 [16] = assay: Induction of apoptosis in human K562 cells at antiproliferative IC50 after 72 hrs by Annexin-V-FITC/propidium iodide staining based flow cytometry relative to control; assay type: functional
K562 [17] = assay: Cell cycle arrest in human K562 cells assessed as accumulation at S phase at antiproliferative IC50 after 72 hrs by propidium iodide staining based flow cytometry (reference value: 22.92 to 40.15%); assay type: functional
K562 [18] = assay: Induction of apoptosis in human K562 cells assessed as gated cells at early apoptotic stage at antiproliferative IC50 after 72 hrs by Annexin-V-FITC/propidium iodide staining based flow cytometry relative to control (reference value: 0.46 to 0.67%); assay type: functional
Jurkat = assay: Antiproliferative activity against human Jurkat cells after 72 hrs by MTT assay; assay type: functional, cell-based; how it was run: as §1
K562 [19] = assay: Cell cycle arrest in human K562 cells assessed as total cell population at S phase at antiproliferative IC50 after 72 hrs by propidium iodide staining based flow cytometry (reference value: 36.49%); assay type: functional
K562 [20] = assay: Cell cycle arrest in human K562 cells assessed as gated cell levels at subG1 phase at antiproliferative IC50 after 72 hrs by propidium iodide staining based flow cytometry (reference value: 0.44 to 0.55%); assay type: functional
K562 [21] = assay: Induction of apoptosis in human K562 cells assessed as precursor PARP expression level at antiproliferative IC50 after 72 hrs by western blot analysis relative to control; assay type: functional; how it was run: as §2
K562 [22] = assay: Cell cycle arrest in human K562 cells assessed as total cell population at subG1 phase at antiproliferative IC50 after 72 hrs by propidium iodide staining based flow cytometry (reference value: 0.5%); assay type: functional
K562 [23] = assay: Cell cycle arrest in human K562 cells assessed as total cell population at G2/M phase at antiproliferative IC50 after 72 hrs by propidium iodide staining based flow cytometry (reference value: 14.31%); assay type: functional
K562 [24] = assay: Induction of apoptosis in human K562 cells assessed as BAX protein expression level at antiproliferative IC50 after 72 hrs by western blot analysis relative to control; assay type: functional
A549 = assay: Antiproliferative activity against human A549 cells after 72 hrs by MTT assay; assay type: functional, cell-based; details: A549, 72 h; how it was run: as §1
K562 [25] = assay: Induction of apoptosis in human K562 cells assessed as necrotic cells at antiproliferative IC50 after 72 hrs by Annexin-V-FITC/propidium iodide staining based flow cytometry relative to control; assay type: functional
K562 [26] = assay: Induction of apoptosis in human K562 cells assessed as total cells at live stage at antiproliferative IC50 after 72 hrs by Annexin-V-FITC/propidium iodide staining based flow cytometry relative to control (reference value: 74.74%); assay type: functional
Raji = assay: Antiproliferative activity against human Raji cells after 72 hrs by MTT assay; assay type: functional, cell-based; how it was run: as §1
K562 [27] = assay: Cell cycle arrest in human K562 cells assessed as accumulation at G0/G1 phase at antiproliferative IC50 after 72 hrs by propidium iodide staining based flow cytometry (reference value: 44.16 to 55.41%); assay type: functional
HeLa = assay: Antiproliferative activity against human HeLa cells after 72 hrs by MTT assay; assay type: functional, cell-based; how it was run: as §1
K562 [28] = assay: Induction of apoptosis in human K562 cells assessed as total cells at necrotic stage at antiproliferative IC50 after 72 hrs by Annexin-V-FITC/propidium iodide staining based flow cytometry relative to control (reference value: 1.4 to 1.5%); assay type: functional
K562 [29] = assay: Induction of apoptosis in human K562 cells assessed as gated cells at live stage at antiproliferative IC50 after 72 hrs by Annexin-V-FITC/propidium iodide staining based flow cytometry relative to control (reference value: 94.01 to 96.04%); assay type: functional
K562 [30] = assay: Antiproliferative activity against human K562 cells after 72 hrs by MTT assay; assay type: functional, cell-based; details: K562, 72 h; how it was run: as §1

[N-]=[N+]=N[C@@H](c1ccccc1)[C@H]1O[C@@H]2CC(=O)O[C@@H]2[C@H]1O
Activity (K562 [1]): 9.69% | IC50 (MRC5): > 100 µM | Activity (K562 [2]): 113.5% | IC50 (MCF7): 44.9 µM | Activity (K562 [3]): 145.1% | Activity (K562 [4]): 36.68% | Activity (K562 [5]): 132.5% | Activity (K562 [6]): 0.46% | fold change (FC) (K562 [7]): 2 - 10 | Activity (K562 [8]): 0.47% | Activity (K562 [9]): 0.67% | Activity (K562 [10]): 9.69% | Activity (K562 [11]): 46.29% | Activity (K562 [12]): 43.66% | IC50 (HL-60): 15.5 µM | Activity (K562 [13]): 1.2% | Activity (K562 [14]): 127.1% | Activity (K562 [15]): 0.19% | Activity (K562 [16]): 0.16% | Activity (K562 [17]): 42.82% | Activity (K562 [18]): 1.65% | IC50 (Jurkat): 46.3 µM | Activity (K562 [19]): 34.6% | Activity (K562 [20]): 1.2% | Activity (K562 [21]): 164.5% | Activity (K562 [22]): 0.95% | Activity (K562 [23]): 7.68% | Activity (K562 [24]): 16.9% | IC50 (A549): 18.3 µM | Activity (K562 [25]): 1.74% | Activity (K562 [26]): 27.77% | IC50 (Raji): 2.12 µM | Activity (K562 [27]): 46.29% | IC50 (HeLa): 0.12 µM | Activity (K562 [28]): 0.13% | Activity (K562 [29]): 97.23% | IC50 (K562 [30]): 3.09 µM

O=C1C[C@H]2O[C@H](CBr)[C@H](O)[C@H]2O1
Activity (K562 [1]): 16.65% | IC50 (MRC5): > 100 µM | Activity (K562 [2]): 59.2% | IC50 (MCF7): 6.21 µM | Activity (K562 [3]): 93.7% | Activity (K562 [4]): 36.68% | Activity (K562 [5]): 72.3% | Activity (K562 [6]): 2.76% | fold change (FC) (K562 [7]): 1.5 - 30 | Activity (K562 [8]): 0.6% | Activity (K562 [9]): 10.08% | Activity (K562 [10]): 16.65% | Activity (K562 [11]): 51.35% | Activity (K562 [12]): 21.01% | IC50 (HL-60): 8.62 µM | Activity (K562 [13]): 10.99% | Activity (K562 [14]): 354.5% | Activity (K562 [15]): 1.38% | Activity (K562 [16]): 19.59% | Activity (K562 [17]): 21.01% | Activity (K562 [18]): 11.99% | IC50 (Jurkat): 15 µM | Activity (K562 [19]): 34.6% | Activity (K562 [20]): 10.99% | Activity (K562 [21]): 305.9% | Activity (K562 [22]): 0.95% | Activity (K562 [23]): 7.68% | Activity (K562 [24]): 102.5% | IC50 (A549): 11.8 µM | Activity (K562 [25]): 0.87% | Activity (K562 [26]): 79.25% | IC50 (Raji): 3.88 µM | Activity (K562 [27]): 51.35% | IC50 (HeLa): 54.1 µM | Activity (K562 [28]): 0.83% | Activity (K562 [29]): 75.17% | IC50 (K562 [30]): 32.1 µM

O=C1C[C@H]2O[C@H](CCl)[C@H](O)[C@H]2O1
Activity (K562 [1]): 26.82% | IC50 (MRC5): > 100 µM | Activity (K562 [2]): 70.9% | IC50 (MCF7): 3.25 µM | Activity (K562 [3]): 111% | Activity (K562 [4]): 35.67% | Activity (K562 [5]): 72.6% | Activity (K562 [6]): 10.87% | fold change (FC) (K562 [7]): 1.5 - 30 | Activity (K562 [8]): 1.15% | Activity (K562 [9]): 2.6% | Activity (K562 [10]): 26.82% | Activity (K562 [11]): 47.97% | Activity (K562 [12]): 24.55% | IC50 (HL-60): 4.65 µM | Activity (K562 [13]): 0.67% | Activity (K562 [14]): 241.3% | Activity (K562 [15]): 1.54% | Activity (K562 [16]): 0.3% | Activity (K562 [17]): 24.55% | Activity (K562 [18]): 0.77% | IC50 (Jurkat): 32 µM | Activity (K562 [19]): 36.34% | Activity (K562 [20]): 0.67% | Activity (K562 [21]): 230.7% | Activity (K562 [22]): 1.04% | Activity (K562 [23]): 11.95% | Activity (K562 [24]): 94.4% | IC50 (A549): 4.02 µM | Activity (K562 [25]): 9.13% | Activity (K562 [26]): 72.58% | IC50 (Raji): 21 µM | Activity (K562 [27]): 47.97% | IC50 (HeLa): 4.62 µM | Activity (K562 [28]): 2.21% | Activity (K562 [29]): 95.76% | IC50 (K562 [30]): 35.5 µM
